According to ChEMBL document CHEMBL4765245 (Eur J Med Chem, 2020):
pIC50: −log10 of the molar value. Counter-ions that a name gives are not always drawn.

Key:
rhinovirus A2 = experiment: Antiviral activity against Rhinovirus A2 infected in human HeLa cell line assessed as inhibition of virus-induced cytopathic effect measured after 72 hrs by crystal violet uptake assay; format: functional, organism-based; conditions: for pIC50: Rhinovirus A, HeLa, 72 h, read-out: IC50
Procedure, shortened: (§1)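 HeLa Ohio monolayers, 1 day old, in 2% FCS medium. Compound added as serial half-log dilutions from 100 μM immediately before rhinovirus infection. Activity calculated per Pauwels; IC50 is the mean of at least 3 experiments.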

Coxsackievirus B3 [1] = experiment: Antiviral activity against wild type Coxsackievirus B3 97927 infected in human HeLa cell line assessed as inhibition of virus-induced cytopathic effect measured after 48 hrs by crystal violet uptake assay; format: functional, organism-based; conditions: for pIC50: Enterovirus B, 97927, HeLa, 48 h, read-out: IC50
Procedure, shortened: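 Coxsackievirus B3 infection of 2-day-old HeLa Ohio monolayers in 2% FCS medium. Half-log dilutions from 100 μM added just before infection; guanidine hydrochloride served as positive control. Antiviral activity calculated per Pauwels; IC50 is the mean of at least 3 separate tests.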

HeLa = experiment: Cytotoxicity against human HeLa cells assessed as reduction in cell viability incubated for 72 hrs measured by crystal violet based micro plate reader method; conditions: hela, 72 h
Procedure, shortened: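 Two-day-old confluent HeLa Ohio monolayers exposed to half-log dilutions (100 μM downward) in 2% FCS medium for 72 h at 37 °C, 5% CO2. Cells fixed and stained with crystal violet/formalin, dye eluted with acidified citrate-ethanol, OD read at 550/630 nm. Viability expressed relative to six mock-treated controls; CC50 is the mean of at least 3 tests.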

Coxsackievirus B3 [2] = experiment: Antiviral activity against pleconaril-resistant Coxsackievirus B3 97927 11207M/I1092 mutant infected in human HeLa cell line assessed as inhibition of virus-induced cytopathic effect measured after 48 hrs by crystal violet uptake assay; format: functional, organism-based
Procedure, shortened: (§2)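 HeLa Ohio monolayers, 2 days old and confluent, in MEM with 2% FCS. Serial half-log compound dilutions from 100 μM were added just before CVB3 infection. Activity was calculated per Pauwels against six cell and six virus controls; mean IC50 from ≥3 experiments.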

Coxsackievirus B3 [3] = experiment: Antiviral activity against pleconaril-resistant Coxsackievirus B3 97927 11207K/I1092 mutant infected in human HeLa cell line assessed as inhibition of virus-induced cytopathic effect measured after 48 hrs by crystal violet uptake assay; format: functional, organism-based; conditions: for pIC50: read-out: IC50; procedure, shortened: as §2
rhinovirus B14 = experiment: Antiviral activity against Rhinovirus B14 infected in human HeLa cell line assessed as inhibition of virus-induced cytopathic effect measured after 72 hrs by crystal violet uptake assay; format: functional, organism-based; conditions: for pIC50: Rhinovirus B, HeLa, 72 h, read-out: IC50; procedure, shortened: as §1
Coxsackievirus B3 [4] = experiment: Antiviral activity against pleconaril-resistant Coxsackievirus B3 97927 11207T/I1092 mutant infected in human HeLa cell line assessed as inhibition of virus-induced cytopathic effect measured after 48 hrs by crystal violet uptake assay; format: functional, organism-based; conditions: for pIC50: read-out: IC50; procedure, shortened: as §2
Coxsackievirus B3 [5] = experiment: Antiviral activity against Coxsackievirus B3 Nancy infected in human HeLa cell line assessed as inhibition of virus-induced cytopathic effect measured after 48 hrs by crystal violet uptake assay; format: functional, organism-based; conditions: for pIC50: Enterovirus B, Nancy, HeLa, 48 h, read-out: IC50; procedure, shortened: as §2
rhinovirus B5 = experiment: Antiviral activity against Rhinovirus B5 infected in human HeLa cell line assessed as inhibition of virus-induced cytopathic effect measured after 72 hrs by crystal violet uptake assay; format: functional, organism-based; conditions: for pIC50: Rhinovirus B, HeLa, 72 h, read-out: IC50
Procedure, shortened: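 HeLa Ohio monolayers, 1 day old, in 2% FCS medium. Compound added as serial half-log dilutions from 100 μM immediately before rhinovirus infection. CPE read at 72 h by crystal violet staining, elution and OD 550/630 nm, with six cell and six virus controls per plate. Activity calculated per Pauwels; IC50 is the mean of at least 3 experiments.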

| Structure (SMILES) | pIC50 (rhinovirus A2) | pIC50 (Coxsackievirus B3 [1]) | CC50 (HeLa) [µM] | pIC50 (Coxsackievirus B3 [2]) | IC50 (Coxsackievirus B3 [3]) | pIC50 (rhinovirus B14) | IC50 (Coxsackievirus B3 [4]) | IC50 (Coxsackievirus B3 [5]) | IC50 (rhinovirus A2) | IC50 (rhinovirus B5) | pIC50 (Coxsackievirus B3 [4]) | IC50 (rhinovirus B14) | pIC50 (Coxsackievirus B3 [3]) | IC50 (Coxsackievirus B3 [1]) | pIC50 (rhinovirus B5) | pIC50 (Coxsackievirus B3 [5]) |
| --- | --- | --- | --- | --- | --- | --- | --- | --- | --- | --- | --- | --- | --- | --- | --- | --- |
| Cc1cc(-c2noc(C(F)(F)F)n2)cc(C)c1OCCCc1cc(C(=O)OC(C)C)no1 | 5.61 | 6.72 | 17.9 | 5.39 | Not Active | 6.37 | Not Active |  |  |  |  |  |  |  |  |  |
| CCOC(=O)c1cc(CCCOc2ccc(-c3noc(C(F)(F)F)n3)cc2F)on1 |  | 6.66 | 60.2 | 5.87 |  | 6.30 |  | Not Active | Not Active | Not Active | 4.60 |  |  |  |  |  |
| CCOC(=O)c1cc(CCCOc2ccc(-c3noc(C(F)(F)F)n3)cc2C(F)(F)F)on1 | 5.31 | 7.52 | 28.4 | 8.00 |  |  |  | Not Active |  | Not Active | 5.98 | Not Active |  |  |  |  |
| CCOC(=O)c1cc(CCCOc2c(OC)cc(-c3noc(C(F)(F)F)n3)cc2[N+](=O)[O-])on1 | 5.25 | 5.92 | > 100 | 5.00 |  | 5.57 |  | Not Active |  | Not Active | 4.36 |  |  |  |  |  |
| CCOC(=O)c1cc(CCCOc2c(C)cc(-c3noc(C(F)(F)F)n3)cc2C)on1 |  | 7.15 | 17.2 | 6.03 |  |  |  | Not Active |  |  | 4.69 |  | 4.95 |  |  |  |
| Cc1cc(-c2noc(C(F)(F)F)n2)cc(C)c1OCCCc1cc(-c2ccc(OC(F)(F)F)cc2)no1 |  |  | > 100 |  |  |  |  |  | Not Active |  |  |  |  | Not Active |  |  |
| CCOC(=O)c1cc(CCCOc2ccc(-c3noc(C(F)(F)F)n3)cc2[N+](=O)[O-])on1 | 4.32 | 6.83 | > 100 | 6.74 |  | 5.53 |  | Not Active |  | Not Active | 5.40 |  |  |  |  |  |
| Cc1cc(-c2noc(C(F)(F)F)n2)cc(C)c1OCCCc1cc(-c2ccccc2)no1 | 6.12 | 6.85 | > 100 | 6.55 | Not Active | 6.28 |  |  |  | Not Active | 5.77 |  |  |  |  |  |
| CCOC(=O)c1cc(CCCOc2ccc(-c3noc(C(F)(F)F)n3)cc2-n2cccc2)on1 |  | 4.99 | 57.3 |  |  |  |  | Not Active | Not Active | Not Active | 4.84 | Not Active |  |  |  |  |
| CCOC(=O)c1cc(CCCOc2ccc(-c3noc(C(F)(F)F)n3)cc2OC)on1 | 4.22 | 6.31 | > 100 | 5.47 |  | 6.18 |  | Not Active |  |  | 4.43 |  |  |  | 4.71 |  |
| CCNC(=O)c1cc(CCCOc2c(C)cc(-c3noc(C(F)(F)F)n3)cc2C)on1 | 6.22 | 7.30 | > 100 | 6.32 | Not Active | 6.74 | Not Active |  |  |  |  |  |  |  |  |  |
| CCOC(=O)c1cc(CCCOc2ccc(-c3noc(C(F)(F)F)n3)cc2NC(C)=O)on1 |  |  | > 100 |  |  |  |  | Not Active | Not Active | Not Active |  | Not Active |  | Not Active |  |  |
| CCOC(=O)c1cc(CCCOc2ccc(-c3noc(C(F)(F)F)n3)cc2)on1 |  | 6.13 | > 100 | 5.18 |  | 6.47 |  | Not Active | Not Active | Not Active | 4.37 |  |  |  |  |  |
| COc1ccc(-c2cc(CCCOc3c(C)cc(-c4noc(C(F)(F)F)n4)cc3C)on2)cc1OC | 5.68 |  | 41.9 |  |  | 5.56 |  |  |  |  |  |  |  | Not Active |  |  |
| Cc1cc(-c2noc(C(F)(F)F)n2)cc(C)c1OCCCc1cc(C(=O)NCc2ccccc2)no1 | 6.64 | 5.86 | > 100 | 4.84 | Not Active | 6.60 | Not Active |  |  |  |  |  |  |  |  |  |
| CCOC(=O)c1cc(CCCOc2ccc(-c3noc(C(F)(F)F)n3)cc2/N=C/N(C)C)on1 |  | 4.70 | > 100 |  |  | 4.53 |  | Not Active | Not Active | Not Active |  |  |  |  |  |  |
| CC(=O)Nc1cc(-c2noc(C(F)(F)F)n2)ccc1OCCCc1cc(C(=O)N(C)C)no1 |  | 4.52 | > 100 | 4.79 |  | 4.74 |  | Not Active | Not Active | Not Active | 4.14 |  |  |  |  |  |
| CN(C)C(=O)c1cc(CCCOc2ccc(-c3noc(C(F)(F)F)n3)cn2)on1 |  | 5.23 | 48.8 |  |  | 6.92 |  |  |  |  | 4.76 |  |  |  | 5.37 | 4.65 |
| CN(C)C(=O)c1cc(CCCOc2ccc(-c3noc(C(F)(F)F)n3)cc2-n2cccc2)on1 | 5.49 | 6.09 | 21.2 | 5.97 |  | 5.13 |  | Not Active |  | Not Active | 5.45 |  |  |  |  |  |
| Cc1cc(-c2noc(C(F)(F)F)n2)cc(C)c1OCCCc1cc(C(N)=O)no1 | 6.30 | 7.15 | > 100 | 5.77 | Not Active | 6.66 | Not Active |  |  |  |  |  |  |  |  |  |
| CCOC(=O)c1cc(CCCOc2ccc(-c3noc(C(F)(F)F)n3)cc2N)on1 |  | 4.70 | > 100 |  |  | 4.85 |  | Not Active | Not Active | Not Active |  |  |  |  |  |  |
| N=C(N)N [GUANIDINE HYDROCHLORIDE] |  | 3.23 |  | 3.17 |  |  |  |  |  |  | 3.14 |  | 3.18 |  |  | 3.37 |
| Cc1cc(CCCOc2c(C)cc(-c3noc(C(F)(F)F)n3)cc2C)on1 [PLECONARIL] |  |  | 26.2 | 5.69 | Not Active |  |  | Not Active |  | Not Active | 5.40 |  |  |  |  |  |
